Consider 15 compounds from paper PMC11310838 (RSC Advances, 2024).

For orientation: inhibition means the share of the control response that was lost under treatment. For orientation: IC50 means the concentration that inhibits the measured activity by half.

Holding throughout (assay): Sulforhodamine B
The subject of one assay is HCT116 cell line. It counts as cell-based, human. The following applies: for inhibition at 100 µM: Homo sapiens, HCT-116, 48 h, read-out: Percentage of cell growth inhibition at [100 μM] HCT116. The method, boiled down: (§1)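 Carcinoma lines came from the National Cancer Institute, Cairo, and were grown as monolayers in DMEM with 10% FBS and 1% penicillin–streptomycin. Final DMSO was ≤0.1% (v/v). Cells were treated for 48 h either at a single 100 μM dose (% growth inhibition) or at 0, 6.25, 12.5, 25 and 50 μM. SRB staining was read at 570 nm as % viability. IC50 came from dose–response curve fitting.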

The test system of a further assay is HEPG2 cell line. It counts as cell-based, human. The following applies: for inhibition at 100 µM: Homo sapiens, HepG2, 48 h, read-out: Percentage of cell growth inhibition at [100 μM] HEPG2. An outline of the steps:
as §1

Assay [1] concerns HDF cell line (Human Dermal Fibroblasts). Type of assay: cell-based. Conditions: 48 h; for inhibition at 100 µM: Homo sapiens, HDF, read-out: Percentage of cell growth inhibition at [100 μM] HDF. An outline of the steps:
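Normal human dermal fibroblasts came from the National Cancer Institute, Cairo. Final DMSO was ≤0.1% (v/v). Cells were exposed to the test compound at a single 100 μM dose for 48 h. Growth inhibition was measured by the sulforhodamine-B method, with absorbance read at 570 nm and expressed as percentage of cell viability.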

A further assay concerns MCF7 cell line. It counts as cell-based, human. Conditions: for inhibition at 100 µM: Homo sapiens, MCF7, 48 h, read-out: Percentage of cell growth inhibition at [100 μM] MCF7. An outline of the steps: as §1
The mark [2] stands for this setting: single dose 100 μM, 48 h, SRB, mean ± SD.

As for `NC(=S)NN=Cc1ccc(OCC(=O)N2CCN(C(=O)COc3ccc(C=NNC(N)=S)cc3)CC2)cc1` [Compound 7a, 1,1′-(Piperazine-1,4-diyl)bis(2-(4-(2-carbamothioylhydrazono)methylphenoxy)ethanone)], the inhibition at 100 µM in the assay with HCT116 cell line is 86.2 ± 5.33%; with HEPG2 cell line it was 83.3 ± 7.47%; in assay [1], 45.1 ± 30.1%; with MCF7 cell line, 85.3 ± 5.2%.

Regarding `Cc1nc(NN=Cc2ccc(OCC(=O)N3CCN(C(=O)COc4ccc(C=NNc5nc(C)c(N=Nc6ccc(F)cc6)s5)cc4)CC3)cc2)sc1N=Nc1ccc(F)cc1` [Compound 9c, 1,1′-(Piperazine-1,4-diyl)bis(2-(4-(((4-methyl-5-(4-fluorophenylazo)thiazol-2-yl)hydrazono)-methyl)phenoxy)ethanone)], the inhibition at 100 µM in the assay on HCT116 cell line is 87.2 ± 4.53%; in the assay on HEPG2 cell line it was 77.2 ± 3.1%; in assay [1], 67.7 ± 11.5%; in the assay with MCF7 cell line, 90.3 ± 1.3%.

As to `Cc1nc(NN=Cc2ccc(OCC(=O)N3CCN(C(=O)COc4ccc(C=NNc5nc(C)c(N=Nc6ccc(Cl)cc6)s5)cc4)CC3)cc2)sc1N=Nc1ccc(Cl)cc1` [Compound 9d, 1,1′-(Piperazine-1,4-diyl)bis(2-(4-(((4-methyl-5-(4-chlorophenylazo)thiazol-2-yl)hydrazono)-methyl)phenoxy)ethanone)], the inhibition at 100 µM in the assay with HCT116 cell line worked out at 89.1 ± 2.04%; in the assay with HEPG2 cell line it was 73.1 ± 5.28%; in assay [1] it was 57.7 ± 18%; in the assay on MCF7 cell line, 90.5 ± 1.99%.

For the compound `Cc1ccc(N=Nc2sc(NN=Cc3ccccc3OCC(=O)N3CCN(C(=O)COc4ccccc4C=NNc4nc(C)c(N=Nc5ccc(C)cc5)s4)CC3)nc2C)cc1` [Compound 9f, 1,1′-(Piperazine-1,4-diyl)bis(2-(2-(((4-methyl-5-(4-tolylazo)thiazol-2-yl)hydrazono)methyl)-phenoxy)ethanone)], the inhibition at 100 µM is 85.4 ± 6.41% in the assay with HCT116 cell line, 93.5 ± 2.07% in the assay with HEPG2 cell line, 78.3 ± 3.64% in assay [1] and 85.5 ± 2.11% with MCF7 cell line.

Take `Cc1nc(NN=Cc2ccccc2OCC(=O)N2CCN(C(=O)COc3ccccc3C=NNc3nc(C)c(N=Nc4ccc(F)cc4)s3)CC2)sc1N=Nc1ccc(F)cc1` [Compound 9g, 1,1′-(Piperazine-1,4-diyl)bis(2-(2-(((4-methyl-5-(4-fluorophenylazo)thiazol-2-yl)hydrazono)-methyl)phenoxy)ethanone)]: the inhibition at 100 µM with HCT116 cell line was 80.6 ± 7.04%; in the assay with HEPG2 cell line, 91.8 ± 3.29%; in assay [1], 71.1 ± 21.6%; in the assay with MCF7 cell line, 88.7 ± 4.11%.

In the case of `Cc1nc(NN=Cc2ccccc2OCC(=O)N2CCN(C(=O)COc3ccccc3C=NNc3nc(C)c(N=Nc4ccc(Cl)cc4)s3)CC2)sc1N=Nc1ccc(Cl)cc1` [Compound 9h, 1,1′-(Piperazine-1,4-diyl)bis(2-(2-(((4-methyl-5-(4-chlorophenylazo)thiazol-2-yl)hydrazono)-methyl)phenoxy)ethanone)], the inhibition at 100 µM worked out at 77.7 ± 8.59% in the assay on HCT116 cell line, 84 ± 3.07% in the assay with HEPG2 cell line, 56 ± 23.6% in assay [1] and 81 ± 7.44% with MCF7 cell line.

Regarding `Cc1nc(NN=Cc2ccccc2OCC(=O)N2CCN(C(=O)COc3ccccc3C=NNc3nc(C)c(N=Nc4ccc([N+](=O)[O-])cc4)s3)CC2)sc1N=Nc1ccc([N+](=O)[O-])cc1` [Compound 9j, 1,1′-(Piperazine-1,4-diyl)bis(2-(2-(((4-methyl-5-(4-nitrophenylazo)thiazol-2-yl)hydrazono)-methyl)phenoxy)ethanone)], the inhibition at 100 µM was found to be 87.7 ± 4.3% in the assay on HCT116 cell line, 83.1 ± 7.22% in the assay with HEPG2 cell line, 12 ± 6.04% in assay [1] and 71.4 ± 20.5% in the assay on MCF7 cell line.

For `O=C(COc1ccc(C=NN=c2sc(-c3ccccc3)nn2-c2ccccc2)cc1)N1CCN(C(=O)COc2ccc(C=NN=c3sc(-c4ccccc4)nn3-c3ccccc3)cc2)CC1` [Compound 13a, 1,1′-(Piperazine-1,4-diyl)bis(2-(4-(((3,5-diphenyl-1,3,4-thiadiazol-2(3H)-ylidene)hydrazono)-methyl)phenoxy)ethanone)], the inhibition at 100 µM in the assay with HCT116 cell line was determined as 78.1 ± 5.78%; in the assay on HEPG2 cell line it was 71.4 ± 4.92%; in assay [1], 52.5 ± 14.8%; in the assay with MCF7 cell line, 88.2 ± 1.88%.

In the case of `O=C(COc1ccccc1C=NN=c1sc(-c2ccccc2)nn1-c1ccccc1)N1CCN(C(=O)COc2ccccc2C=NN=c2sc(-c3ccccc3)nn2-c2ccccc2)CC1` [Compound 13c, 1,1′-(Piperazine-1,4-diyl)bis(2-(2-(((3,5-diphenyl-1,3,4-thiadiazol-2(3H)-ylidene)hydrazono)-methyl)phenoxy)ethanone)], the inhibition at 100 µM with HCT116 cell line turned out to be 76.4 ± 5.38%; with HEPG2 cell line, 68.8 ± 12.7%; in assay [1] it was 60.8 ± 3.09%; with MCF7 cell line, 86.2 ± 1.83%.

`O=C(COc1ccccc1C=NN=c1sc(-c2ccc(Cl)cc2)nn1-c1ccccc1)N1CCN(C(=O)COc2ccccc2C=NN=c2sc(-c3ccc(Cl)cc3)nn2-c2ccccc2)CC1` [Compound 13d, 1,1′-(Piperazine-1,4-diyl)bis(2-(2-(((5-(4-chlorophenyl)-3-phenyl-1,3,4-thiadiazol-2(3H)-ylidene)-hydrazono)methyl)phenoxy)ethanone)]: the inhibition at 100 µM with HCT116 cell line stood at 88.9 ± 1.38%; in the assay with HEPG2 cell line it was 80 ± 3.39%; in assay [1], 64 ± 10.8%; in the assay with MCF7 cell line it was 86.4 ± 2.56%.

For the compound `O=C(COc1ccc(C=NN=c2[nH]c(-c3ccccc3)cs2)cc1)N1CCN(C(=O)COc2ccc(C=NN=c3[nH]c(-c4ccccc4)cs3)cc2)CC1` [Compound 15a, 1,1′-(Piperazine-1,4-diyl)bis(2-(4-(((4-phenylthiazol-2(3H)-ylidene)hydrazineylidene)methyl)-phenoxy)ethanone)], the inhibition at 100 µM in the assay on HCT116 cell line came to 78.1 ± 6.5%; with HEPG2 cell line, 67.9 ± 7.03%; in assay [1] it was 50.2 ± 21.5%; in the assay with MCF7 cell line, 87.3 ± 1.63%.

In the case of `COc1ccc(-c2csc(=NN=Cc3ccc(OCC(=O)N4CCN(C(=O)COc5ccc(C=NN=c6[nH]c(-c7ccc(OC)cc7)cs6)cc5)CC4)cc3)[nH]2)cc1` [Compound 15b, 1,1′-(Piperazine-1,4-diyl)bis(2-(4-(((4-(4-methoxyphenyl)thiazol-2(3H)-ylidene)hydrazineylidene)-methyl)phenoxy)ethanone)], the inhibition at 100 µM in the assay on HCT116 cell line was found to be 21.8 ± 16.5%; with HEPG2 cell line, 83.4 ± 9.48%; in assay [1], 48 ± 48.5%; in the assay on MCF7 cell line it was 50.6 ± 10.2%.

In the case of `O=C(COc1ccc(C=NN=c2[nH]c(-c3cc4ccccc4oc3=O)cs2)cc1)N1CCN(C(=O)COc2ccc(C=NN=c3[nH]c(-c4cc5ccccc5oc4=O)cs3)cc2)CC1` [Compound 15e, 1,1′-(Piperazine-1,4-diyl)bis(2-(4-(((4-(coumarin-3-yl)thiazol-2(3H)-ylidene)hydrazineylidene)-methyl)phenoxy)ethanone)], the inhibition at 100 µM with HCT116 cell line amounted to 73.9 ± 4.08%; in the assay with HEPG2 cell line, 74.4 ± 4.88%; in assay [1] it was 68.1 ± 10.1%; in the assay on MCF7 cell line it was 68.4 ± 7.33%.

With `O=C(COc1ccccc1C=NN=c1[nH]c(-c2cc3ccccc3oc2=O)cs1)N1CCN(C(=O)COc2ccccc2C=NN=c2[nH]c(-c3cc4ccccc4oc3=O)cs2)CC1` [Compound 15h, 1,1′-(Piperazine-1,4-diyl)bis(2-(2-(((4-(coumarin-3-yl)thiazol-2(3H)-ylidene)hydrazineylidene)-methyl)phenoxy)ethanone)], the inhibition at 100 µM with HCT116 cell line was 36.4 ± 13.8%; in the assay with HEPG2 cell line, 70.1 ± 8.68%; in assay [1] it was 44 ± 51.5%; in the assay with MCF7 cell line, 46.7 ± 11.3%.

Consider `COc1cccc2c1C(=O)c1c(O)c3c(c(O)c1C2=O)C[C@@](O)(C(=O)CO)C[C@@H]3O[C@H]1C[C@H](N)[C@H](O)[C@H](C)O1` [DOX, reference compound], for which the IC50 is 7.7 ± 1.5 µM with HCT116 cell line (read-out: IC50 (μM) ± SD HCT116, 48 h treatment, SRB); 8.42 ± 1.7 µM in the assay with HEPG2 cell line (read-out: IC50 (μM) ± SD HEPG2, 48 h treatment, SRB); 7.59 ± 1.4 µM in the assay on MCF7 cell line (read-out: IC50 (μM) ± SD MCF7, 48 h treatment, SRB). Further, the “Percentage of cell growth inhibition at [100 μM] HCT116” value in the assay with HCT116 cell line (setting [2]) is 82.77 ± 2.98%. The “Percentage of cell growth inhibition at [100 μM] HEPG2” value in the assay with HEPG2 cell line (setting [2]) is 89.09 ± 0.63%. Moreover, in assay [1] (single dose 100 μM, SRB, normal cells, mean ± SD), the “Percentage of cell growth inhibition at [100 μM] HDF” value is 30.53 ± 9.75%. The “Percentage of cell growth inhibition at [100 μM] MCF7” value with MCF7 cell line (setting [2]) came to 86.37 ± 1.82%.
